Laboratory results reported in ChEMBL document CHEMBL1124572, “Synthesis and biological activity of novel carbacyclins having bicyclic substituents on the omega-chain” (J Med Chem, 1989).
Converted amounts (≈) assume the structure as drawn. The source made the active and inactive calls. The calls are words filed in the database; no cut-off is given here.

How the values were obtained:
[1] = test system: Rattus norvegicus; test: Inhibition of ethanol induced gastric lesions in the rat following p.o. administration.; assay type: functional; conditions: Stomach, po
Outline: (§1)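 Male Sprague-Dawley rats (200–300 g) were fasted 24 h and dosed orally at 2 mL/kg, 30 min before 1 mL of 100% ethanol per rat. Animals were killed 1 h later, and stomachs were formalin-fixed, opened along the greater curvature and examined for lesions. ED50 is the dose giving 50% lesion inhibition versus control, derived by linear regression from three dose groups of eight rats each.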

[2] = species on record: Rattus norvegicus; test: Antiaggregatory activity is expressed as dose that inhibit rat platelet aggregation induced by collagen by 50% of that of the control; assay type: functional
Outline: (§2)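 Male Wistar rats (250–350 g) under ether anesthesia were bled from the abdominal aorta into 0.1 volume 3.13% sodium citrate. Aggregation was induced by collagen (final 5 μg/mL) and read in an aggregometer at 37 °C with stirring. The IC50 is the concentration inhibiting aggregation by 50% versus control, derived by linear regression from three dose groups of five or six animals (mean ± SEM).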

[3] = test system: Rattus norvegicus; test: Dose that reduces mean blood pressure by 15 mmHg (peak effect) in rat administered intravenously; assay type: functional
Outline: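 Male Wistar rats (200–300 g) were anesthetized with urethane. Compound was given iv via the femoral vein, and blood pressure was recorded by transducer through a femoral artery catheter. MBP15 is the dose lowering mean blood pressure by 15 mmHg at peak effect, derived by linear regression from three dose groups of five or six animals (mean ± SEM).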

[4] = test system: Rattus norvegicus; test: Organ-protective activity is expressed as dose that inhibits 50 percent of ethanol-induced gastric lesions of control orally in rat; No effect; assay type: functional, organism-based; conditions: Stomach; outline: as §1
[5] = species on record: Rattus norvegicus; test: Relative potency for antiaggregation; assay type: functional
Outline: (§3)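 Antiaggregation relative potency was calculated against PGI2 from the IC50 for collagen-induced (5 μg/mL) aggregation of citrated rat blood, measured at 37 °C.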

[6] = species on record: Rattus norvegicus; test: Relative potency for hypotension; assay type: functional
[7] = species on record: Rattus norvegicus; test: Relative potency for hypotension in rats; assay type: functional
[8] = species on record: Rattus norvegicus; test: Relative potency for antiaggregation in rats; assay type: functional; outline: as §3
[9] = Ratio of relative potencies of antiaggregation/ hypotension to that of PGI-2 Na in rats
[10] = test system: Rattus norvegicus; test: Inhibition of ethanol induced gastric lesions in the rat following p.o. administration; No effect.; assay type: functional, organism-based; conditions: Stomach; outline: as §1
[11] = species on record: Rattus norvegicus; test: Relative potency for organ protection; assay type: functional
Outline: (§4)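 Relative potencies were calculated against PGE2 from the rat oral ED50 for ethanol-induced gastric lesions and the iv MBP15 hypotension dose. The ratio is organ-protective relative potency divided by hypotensive relative potency, with PGE2 set to 1.0.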

[12] = species on record: Rattus norvegicus; test: Antiaggregatory activity is expressed as dose that inhibit rat platelet aggregation induced by collagen by 50% of that of the control; No effect; assay type: functional; outline: as §2
[13] = species on record: Rattus norvegicus; test: Relative potency for organ protection in rats; assay type: functional; outline: as §4
[14] = Ratio of relative potencies of organ protection/ hypotension to that of PGE-2 in rats; assay type: functional; outline: as §4

SMILES	IC50 [2]	ED50 [1]	Dose lowering mean blood pressure by 15 mmHg [3]	also measured
CC1([C@H](O)/C=C/[C@@H]2C3C/C(=C/CCCC(=O)O)CC3C[C@H]2O)COc2ccccc2O1 (some centres not stated)	0.221 µg/mL (≈ 0.516 µM)	0.0142 mg/kg	3.6 µg/kg	–
OCCCC/C=C1\CC2C[C@@H](O)[C@H](/C=C/[C@@H](O)C3Cc4ccccc4C3)C2C1 (some centres not stated)	> 1 µg/mL	0.0536 mg/kg	>100 µg/kg	–
COc1ccc2c(c1)CC([C@H](O)/C=C/[C@@H]1C3C/C(=C/CCCC(=O)O)CC3C[C@H]1O)C2 (some centres not stated)	0.0705 µg/mL (≈ 0.165 µM)	0.0143 mg/kg	6 µg/kg	–
CCCCC[C@H](O)/C=C/[C@@H]1[C@H]2C/C(=C/CCCC(=O)[O-])O[C@H]2C[C@H]1O.[Na+] [EPOPROSTENOL SODIUM]	0.0034 µg/mL	–	0.3 µg/kg	ED50 [4]: inactive; Relative potency [5]: 1; Relative potency [6]: 1
O=C(O)CCC/C=C1\CC2C[C@@H](O)[C@H](/C=C/[C@@H](O)C3Cc4ccccc4C3)C2C1 (some centres not stated)	0.0204 µg/mL (≈ 0.0514 µM)	0.0562 mg/kg	4.3 µg/kg	Relative potency [7]: 0.07; Relative potency [8]: 0.17; Ratio [9]: 2.4
CC1([C@H](O)/C=C/[C@@H]2C3C/C(=C/CCCC(=O)O)CC3C[C@H]2O)Cc2ccccc2C1 (some centres not stated)	0.0302 µg/mL (≈ 0.0736 µM)	0.0452 mg/kg	5.3 µg/kg	–
CCCCC[C@H](O)/C=C/[C@H]1[C@H](O)CC(=O)[C@@H]1C/C=C\CCCC(=O)O [DINOPROSTONE]	–	0.0341 mg/kg	1.2 µg/kg	Relative potency [11]: 1; Relative potency [6]: 1; IC50 [12]: Not Active
O=C(O)CCC/C=C1\CC2C[C@@H](O)[C@H](/C=C/[C@@H](O)C3COC4CCCCC4O3)C2C1 (some centres not stated)	> 1 µg/mL	0.256 mg/kg	13.5 µg/kg	–
NC(=O)CCC/C=C1\CC2C[C@@H](O)[C@H](/C=C/[C@@H](O)C3Cc4ccccc4C3)C2C1 (some centres not stated)	0.0537 µg/mL (≈ 0.136 µM)	0.113 mg/kg	97.7 µg/kg	–
COc1ccc2c(c1)OCC([C@H](O)/C=C/[C@@H]1C3C/C(=C/CCCC(=O)O)CC3C[C@H]1O)O2 (some centres not stated)	0.355 µg/mL (≈ 0.799 µM)	0.0021 mg/kg	3.5 µg/kg	Relative potency [13]: 16.2; Relative potency [7]: 0.3; Ratio [14]: 47.6
O=C(O)CCC/C=C1\CC2C[C@@H](O)[C@H](/C=C/[C@@H](O)c3ccc4c(c3)OCO4)C2C1 (some centres not stated)	> 1 µg/mL	–	>100 µg/kg	ED50 [10]: No effect
O=C(O)CCC/C=C1\CC2C[C@@H](O)[C@H](/C=C/[C@@H](O)c3ccc4c(c3)CCC4)C2C1 (some centres not stated)	> 1 µg/mL	–	>100 µg/kg	ED50 [10]: No effect
O=C(O)CCC/C=C1\CC2C[C@@H](O)[C@H](/C=C/[C@@H](O)c3ccc4c(c3)OCCO4)C2C1 (some centres not stated)	> 1 µg/mL	> 0.3 mg/kg	>100 µg/kg	–
Cc1ccc2c(c1)OCC([C@H](O)/C=C/[C@@H]1C3C/C(=C/CCCC(=O)O)CC3C[C@H]1O)O2 (some centres not stated)	0.647 µg/mL (≈ 1.51 µM)	0.11 mg/kg	13 µg/kg	–
O=C(O)COCCC1=C[C@H]2C[C@@H](O)[C@H](/C=C/[C@@H](O)C3COc4ccccc4O3)C2C1 (some centres not stated)	0.0531 µg/mL (≈ 0.128 µM)	0.0085 mg/kg	1.7 µg/kg	–
O=C(O)CCC/C=C1\CC2C[C@@H](O)[C@H](/C=C/[C@@H](O)CC3COc4ccccc4O3)C2C1 (some centres not stated)	0.324 µg/mL (≈ 0.755 µM)	> 0.3 mg/kg	44 µg/kg	–
O=C(O)CCC/C=C1\CC2C[C@@H](O)[C@H](/C=C/[C@@H](O)C3CCc4ccccc43)C2C1 (some centres not stated)	> 1 µg/mL	–	>100 µg/kg	ED50 [10]: No effect

Further lines, with some results ahead:

IC50 [2]	SMILES	ED50 [1]	Dose lowering mean blood pressure by 15 mmHg [3]	also measured
0.0764 µg/mL (≈ 0.192 µM)	O=C(O)CCC/C=C1\CC2C[C@@H](O)[C@H](CC[C@@H](O)C3Cc4ccccc4C3)C2C1 (some centres not stated)	–	35 µg/kg	ED50 [10]: No effect
0.407 µg/mL (≈ 0.945 µM)	O=C(O)CCC/C=C1\CC2C[C@@H](O)[C@H](/C=C/[C@@H](O)C3Cc4ccc(Cl)cc4C3)C2C1 (some centres not stated)	> 0.3 mg/kg	>100 µg/kg	–
0.0567 µg/mL (≈ 0.142 µM)	O=C(O)COCCC1=C[C@H]2C[C@@H](O)[C@H](/C=C/[C@@H](O)C3Cc4ccccc4C3)C2C1 (some centres not stated)	0.0274 mg/kg	2.2 µg/kg	–
0.0082 µg/mL (≈ 0.0208 µM)	O=C(O)CCC/C=C1\CC2C[C@@H](O)[C@H](C#C[C@@H](O)C3Cc4ccccc4C3)C2C1 (some centres not stated)	0.0017 mg/kg	1.3 µg/kg	Relative potency [13]: 20.1; Relative potency [5]: 0.42; Relative potency [7]: 0.9; Ratio [14]: 21.8; Ratio [9]: 1.8
0.0153 µg/mL (≈ 0.0384 µM)	O=C(O)COC/C=C1\CC2C[C@@H](O)[C@H](/C=C/[C@@H](O)C3Cc4ccccc4C3)C2C1 (some centres not stated)	0.0675 mg/kg	3.8 µg/kg	Relative potency [7]: 0.08; Relative potency [8]: 0.23
> 1 µg/mL	CC(C)c1cccc2c(CC[C@H](O)/C=C/[C@@H]3C4C/C(=C/CCCC(=O)O)CC4C[C@H]3O)ccc-2c1 (some centres not stated)	–	>100 µg/kg	ED50 [10]: No effect
0.0692 µg/mL (≈ 0.168 µM)	CC1([C@H](O)/C=C/[C@@H]2C3CC(CCOCC(=O)O)=C[C@H]3C[C@H]2O)Cc2ccccc2C1 (some centres not stated)	0.006 mg/kg	2 µg/kg	–
0.582 µg/mL (≈ 1.4 µM)	O=C(O)COC/C=C1\CC2C[C@@H](O)[C@H](/C=C/[C@@H](O)C3COc4ccccc4O3)C2C1 (some centres not stated)	0.113 mg/kg	2.5 µg/kg	–
0.118 µg/mL (≈ 0.286 µM)	CC1([C@H](O)/C=C/[C@@H]2C3C/C(=C/COCC(=O)O)CC3C[C@H]2O)Cc2ccccc2C1 (some centres not stated)	0.0397 mg/kg	7.6 µg/kg	–
0.324 µg/mL (≈ 0.781 µM)	O=C(O)CCC/C=C1\CC2C[C@@H](O)[C@H](/C=C/[C@@H](O)C3COc4ccccc4O3)C2C1 (some centres not stated)	0.0045 mg/kg	2 µg/kg	Relative potency [13]: 7.6; Relative potency [7]: 0.6; Ratio [14]: 12.7
0.15 µg/mL (≈ 0.34 µM)	O=C(O)CCC/C=C1\CC2C[C@@H](O)[C@H](/C=C/[C@@H](O)C3Cc4ccc([N+](=O)[O-])cc4C3)C2C1 (some centres not stated)	0.14 mg/kg	8.5 µg/kg	–
> 1 µg/mL	COc1ccc2c(c1)OCC([C@H](O)/C=C/[C@@H]1C3C/C(=C/COCC(=O)O)CC3C[C@H]1O)O2 (some centres not stated)	–	6.2 µg/kg	ED50 [10]: No effect
